One test deals with A549. The test is described as follows: Cytotoxicity against human A549 cells after 72 hrs by SRB assay. The format is functional, cell-based. Particulars: A549, 72 h. The method, boiled down: (§1)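 Adherent tumour cells were seeded in 96-well plates 24 h before dosing and exposed continuously to a series of compound concentrations for 72 h. Cells were then fixed and stained with sulforhodamine B to read out cytotoxicity.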

A further test deals with HT-29. The test is described as follows: Cytotoxicity against human HT29 cells after 72 hrs by SRB assay. As to conditions: HT-29, 72 h. The format is functional, cell-based. The method, boiled down: as §1
The test system of the next test is K562. Put plainly: Cytotoxicity against human K562 cells after 72 hrs by trypan blue exclusion method. As to conditions: K562, 72 h.

Structures can show the parent of a compound that is named as a salt.

Consider `CC(=O)[C@]1(N)Cc2c(O)c3c(c(O)c2[C@@H](O[C@H]2C[C@H](O)[C@H](O)CO2)C1)C(=O)c1ccccc1C3=O` [AMRUBICIN HYDROCHLORIDE], for which the IC50 in the test on A549 was determined as 0.82 µM; in the test with HT-29, 4.36 µM; in the test with K562, 1.26 µM.
The corresponding values for `CC1=C[C@@H]2CC3=C([C@H](O)C[C@]4(C)[C@H]3C[C@]3(O)C=C5C=CC(=O)OC(C)(C)[C@@H]5CC[C@@H]43)[C@H](C)[C@@H]2OC1=O` [KADLONGILACTONE A] are 1.24 µM, 1.44 µM and 3.44 µM.
Take `CO[C@H]1C[C@]2(C)[C@@H](C[C@]3(O)C=C4C=CC(=O)OC(C)(C)[C@@H]4CC[C@@H]23)C2=C1[C@H](C)[C@@H]1OC(=O)C(C)=C[C@@H]1C2` [KADLONGILACTONE E]: the IC50 in the test with A549 worked out at 0.88 µM; in the test on HT-29, 1.32 µM; with K562 it was 3.35 µM.
The corresponding values for `CO[C@@H]1C[C@]2(C)[C@@H](C[C@]3(O)C=C4C=CC(=O)OC(C)(C)[C@@H]4CC[C@@H]23)C2=C1[C@H](C)[C@@H]1OC(=O)C(C)=C[C@@H]1C2` [KADLONGILACTONE C] are 1.45 µM, 2.08 µM and 3.61 µM.
Take `CC1=C[C@@H]2CC3=C([C@@H](O)C[C@]4(C)[C@H]3C[C@]3(O)C=C5C=CC(=O)OC(C)(C)[C@@H]5CC[C@@H]43)[C@H](C)[C@@H]2OC1=O` [KADLONGILACTONE D]: the IC50 was 0.49 µM with A549, 1.64 µM in the test on HT-29 and 1.92 µM in the test with K562.

The values are drawn from ChEMBL document CHEMBL1141336, “Isolation and structure elucidation of kadlongilactones C-F from Kadsura longipedunculata by NMR spectroscopy and DFT computational methods” (J Nat Prod, 2007).
